From ChEMBL document CHEMBL1649480, “Farnesol-induced apoptosis in Candida albicans” (2009)
Calls of active or inactive are those of the source. No cut-off for these calls is given here.

Columns and labels:
Candida albicans [1] = experiment: Downregulation of Riboflavin synthase expression in Candida albicans SC5314 at 40 uM after 24 hrs by MALDI-TOF MS; format: functional, organism-based
Method in brief: (§1)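 Overnight YNB-glucose SC5314 culture, PBS-washed, adjusted to OD600 0.1 and treated 24 h with 40 or 200 μM farnesol (methanol in controls). Proteomes were compared with untreated cells by 2D SDS-PAGE and MALDI-TOF MS, searched against NCBI nonredundant database. Spots were counted as changed at ≥1.5-fold in three independent experiments.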

Candida albicans [2] = experiment: Downregulation of Phosphoglycerate mutase expression in Candida albicans SC5314 at 40 uM after 24 hrs by MALDI-TOF MS; format: functional, organism-based; method in brief: as §1
Candida albicans [3] = experiment: Upregulation of POR1 expression in Candida albicans SC5314 at 200 uM after 24 hrs by MALDI-TOF MS; format: functional, organism-based
Method in brief: (§2)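 SC5314 grown overnight at 30°C, 120 rpm, in yeast nitrogen base (pH 7.0) with 50 mM glucose. Cells were washed in PBS and adjusted to OD600 0.1, then treated 24 h with farnesol from a methanol dilution; controls received methanol. Proteomes of treated and untreated cells were compared by 2-D SDS-PAGE and MALDI-TOF MS, with ProFound searches of the NCBI nonredundant database. Spots changed at least 1.5-fold in three independent experiments were counted.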

Candida albicans [4] = experiment: Downregulation of GRE3 expression in Candida albicans SC5314 at 40 uM after 24 hrs by MALDI-TOF MS; format: functional, organism-based; method in brief: as §1
Candida albicans [5] = experiment: Downregulation of Enolase expression in Candida albicans SC5314 at 40 uM after 24 hrs by MALDI-TOF MS; format: functional, organism-based; method in brief: as §1
Candida albicans [6] = experiment: Downregulation of NADH:quinone oxidoreductase expression in Candida albicans SC5314 at 200 uM after 24 hrs by MALDI-TOF MS; format: functional, organism-based; method in brief: as §1
Candida albicans [7] = experiment: Downregulation of carboxymethylenebutenolidase expression in Candida albicans SC5314 at 200 uM after 24 hrs by MALDI-TOF MS; format: functional, organism-based; method in brief: as §1
Candida albicans [8] = experiment: Downregulation of Dihydroxy acid dehydratase expression in Candida albicans SC5314 at 200 uM after 24 hrs by MALDI-TOF MS; format: functional, organism-based; method in brief: as §1
Candida albicans [9] = experiment: Upregulation of Putative mitochondrial aconitate hydratase expression in Candida albicans SC5314 at 40 uM after 24 hrs by MALDI-TOF MS; format: functional, organism-based; method in brief: as §2
Candida albicans [10] = experiment: Upregulation of Branched chain amino acid transaminase expression in Candida albicans SC5314 at 40 uM after 24 hrs by MALDI-TOF MS; format: functional, organism-based; method in brief: as §1
Candida albicans [11] = experiment: Upregulation of Alcohol dehydrogenase expression in Candida albicans SC5314 at 40 uM after 24 hrs by MALDI-TOF MS; format: functional, organism-based; method in brief: as §1
Candida albicans [12] = experiment: Upregulation of Alanine/arginine aminopeptidase expression in Candida albicans SC5314 at 40 uM after 24 hrs by MALDI-TOF MS; format: functional, organism-based; method in brief: as §1
Candida albicans [13] = experiment: Upregulation of Heat shock protein 90 homologue expression in Candida albicans SC5314 at 40 uM after 24 hrs by MALDI-TOF MS; format: functional, organism-based; method in brief: as §1
Candida albicans [14] = experiment: Upregulation of Aldose reductase expression in Candida albicans SC5314 at 200 uM after 24 hrs by MALDI-TOF MS; format: functional, organism-based; method in brief: as §1
Candida albicans [15] = experiment: Upregulation of Manganese superoxide dismutase expression in Candida albicans SC5314 at 200 uM after 24 hrs by MALDI-TOF MS; format: functional, organism-based; method in brief: as §2
Candida albicans [16] = experiment: Upregulation of Putative aspartate aminotransferase expression in Candida albicans SC5314 at 200 uM after 24 hrs by MALDI-TOF MS; format: functional, organism-based; method in brief: as §2
Candida albicans [17] = experiment: Induction of apoptosis in Candida albicans SC5314 assessed as mitochondrial degradation at 40 uM after 3 hrs by Fluorescence analysis; format: functional
Method in brief: (§3)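 Farnesol-exposed SC5314 (40, 100, 200 μM; methanol control, H2O2 positive control) stained with a MitoPT mitochondrial permeability transition dye per kit instructions. Cells imaged by confocal microscopy: red mitochondrial aggregates in healthy cells, dispersed green signal in apoptotic cells. Percentage of cells with degradation was recorded.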

Candida albicans [18] = experiment: Induction of apoptosis in Candida albicans SC5314 assessed as mitochondrial degradation at 200 uM after 3 hrs by Fluorescence analysis; format: functional; method in brief: as §3
Candida albicans [19] = experiment: Induction of apoptosis in Candida albicans SC5314 assessed as activation of caspase activity at 40 uM after 3 hrs by Fluorescence analysis; format: functional
Method in brief: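 Active caspases in farnesol-exposed cells (40, 100, 200 μM; methanol control, H2O2 positive control) were detected with a FLICA kit per manufacturer. Cells were examined by confocal microscopy, with green-fluorescing cells counted as caspase-positive and unstained cells as nonapoptotic. Percentage of positive cells was recorded.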

Candida albicans [20] = experiment: Induction of apoptosis in Candida albicans SC5314 assessed as activation of caspase activity at 100 uM after 3 hrs by Fluorescence analysis; format: functional
Method in brief: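 SC5314 grown overnight at 30°C (120 rpm) in yeast nitrogen base pH 7.0 with 50 mM glucose, PBS-washed, set to OD600 0.1, then exposed to farnesol (40, 100, 200 μM; methanol diluent). Active caspases detected in situ with a FLICA kit per the manufacturer; green cells imaged by confocal microscopy (Cy2/Cy3). Controls: methanol vehicle and hydrogen peroxide. Done on three or more occasions.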

Candida albicans [21] = experiment: Induction of apoptosis in Candida albicans SC5314 at 100 uM after 24 hrs by TUNEL assay; format: functional
Method in brief: (§4)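 After 24 h in farnesol (40, 100, 200 μM), cells were PBS-washed, fixed in 4% paraformaldehyde (pH 7.4) 1 h at 20°C, and permeabilized 2 min on ice. They were labeled with 9:1 label:enzyme TUNEL mix 1 h at 37°C in the dark and examined by fluorescence microscopy at 515–565 nm. Flow cytometry counted % positive of 30,000 gated cells, gates set by no-enzyme and DNase-treated controls.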

Candida albicans [22] = experiment: Induction of apoptosis in Candida albicans SC5314 at 200 uM after 24 hrs by TUNEL assay; format: functional; method in brief: as §4
Candida albicans [23] = experiment: Down regulation of in MCA1 expression in Candida albicans SC5314 at 40 uM after 4 hrs by quantitative PCR analysis; format: functional, organism-based
Method in brief: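 Log-phase SC5314 exposed 4 h to farnesol (methanol vehicle control). cDNA diluted 1:20 and run in SYBR green real-time PCR: 15 min 95°C, then 35 cycles of 95°C 1 min, 58°C 30 s, 72°C 30 s, with a melt curve check. MCA1 level was calculated by 2^−ΔΔCT against ACT1 and RPP2B reference genes.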

Candida albicans [24] = experiment: Induction of apoptosis in Candida albicans SC5314 assessed as cell death level at 200 uM after 3 hrs by Fluorescence analysis; format: functional
Method in brief: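 Washed, OD600 0.1 SC5314 cells (overnight culture at 30°C in YNB pH 7.0 with 50 mM glucose) exposed 3 h to farnesol, with methanol vehicle and H2O2 controls. Stained 30 min in the dark with a mix of dichlorodihydrofluorescein diacetate, propidium iodide and calcofluor white, then PBS-washed. Confocal imaging; red propidium iodide-stained cells scored as a percentage of all cells.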

Candida albicans [25] = experiment: Increase in MCA1 expression in Candida albicans SC5314 at 10 mM after 4 hrs by quantitative PCR analysis

For `CC(C)=CCC/C(C)=C/CC/C(C)=C/CO` [FARNESOL], the Activity (Candida albicans [1]) was “Active”, the Activity (Candida albicans [2]) was “Active” and the Activity (Candida albicans [3]) was “Active”. The Activity (Candida albicans [4]) was “Active”, the Activity (Candida albicans [5]) was “Active” and the Activity (Candida albicans [6]) was “Active”. The Activity (Candida albicans [7]) was “Active”, the Activity (Candida albicans [8]) was “Active” and the Activity (Candida albicans [9]) was “Active”. For the same compound, the Activity (Candida albicans [10]) was “Active”, the Activity (Candida albicans [11]) was “Active” and the Activity (Candida albicans [12]) was “Active”. The Activity (Candida albicans [13]) was “Active”, the Activity (Candida albicans [14]) was “Active” and the Activity (Candida albicans [15]) was “Active”. For the same compound, the Activity (Candida albicans [16]) was “Active”, the Activity (Candida albicans [17]) was 90% and the Activity (Candida albicans [18]) was 95%. The Activity (Candida albicans [19]) was 5%, the Activity (Candida albicans [20]) was 13% and the Activity (Candida albicans [21]) was 10.2%. For the same compound, the Activity (Candida albicans [22]) was 14.5%, the Activity (Candida albicans [23]) was “inactive” and the Activity (Candida albicans [24]) was 35%. For the same compound, the Activity (Candida albicans [25]) was “Active”.
